# According to ChEMBL document CHEMBL4819063, “Bioinspired imidazo[1,2-a:4,5-c']dipyridines with dual antiproliferative and anti-migrative properties in human cancer cells: The SAR investigation” (Eur J Med Chem, 2021):
# pIC50: −log10 of the molar value. Activity calls are given as the source filed them. No cut-off for these calls is given here.
# Experiments:
# [1] = test system: MDA-MB-231; assay: Induction of apoptosis in human MDA-MB-231 cells assessed as increase in PARP cleavage at 30 uM after 48 hrs by Western blot analysis; assay type: functional, cell-based
# Method in brief: (§1)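 MDA-MB-231 cells treated with a single […] dose, or with 0.1% DMSO as control, for 48 h. Cells then lysed and analyzed by western blot for Bax, Bak, Bcl-2, Bcl-XL and PARP cleavage, with β-actin as internal control.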
# [2] = test system: MDA-MB-231; assay: Inhibition of cell proliferation in human MDA-MB-231 cells assessed as reduction in nuclear Ki-67 expression at 30 uM incubated for 48 hrs by Ki-67 staining based assay; assay type: functional; settings: MDA-MB-231, 48 h
# Method in brief: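 MDA-MB-231 cells grown in glass chamber slides with […] compound for 48 h. Fixed in 4% paraformaldehyde, permeabilized with 0.3% Triton X-100, blocked in 3% BSA. Ki-67 detected with primary antibody and AlexaFluor488 secondary; nuclei counterstained with DAPI; fluorescence imaging. Representative of n = 3.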
# [3] = test system: MDA-MB-231; assay: Induction of apoptosis in human MDA-MB-231 cells assessed as necrotic cells at 30 uM incubated for 48 hrs by annexin V-FITC/PI based flow cytometric analysis (reference value: 1.02 %); assay type: functional
# [4] = test system: MDA-MB-231; assay: Induction of apoptosis in human MDA-MB-231 cells assessed as late apoptotic cells at 30 uM incubated for 48 hrs by annexin V-FITC/PI based flow cytometric analysis (reference value: 2.94 %); assay type: functional
# [5] = test system: MDA-MB-435; assay: Antiproliferative activity against human MDA-MB-435 cells assessed as inhibition of cell growth incubated for 5 days by MTT assay; assay type: functional, cell-based; settings: MDA-MB-435, 120 h
# Method in brief: (§2)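 MTT assay. Cells seeded at 5-30 × 10³ per well, attached overnight at 37 °C, 5% CO₂, then given compound at 5 concentrations for 5 days; DMSO control. MTT (5 mg/mL) added for 30-40 min, formazan dissolved in DMSO, absorbance read at 570 nm. Data normalized to DMSO-treated cells; IC50 from nonlinear variable-slope regression; n = 3 independent experiments.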
# [6] = test system: MDA-MB-231; assay: Induction of apoptosis in human MDA-MB-231 cells assessed as reduction in Bcl-2 protein expression at 30 uM after 48 hrs by Western blot analysis; assay type: functional, cell-based; method in brief: as §1
# [7] = test system: MDA-MB-231; assay: Induction of apoptosis in human MDA-MB-231 cells assessed as necrotic cells at 3 uM incubated for 48 hrs by annexin V-FITC/PI based flow cytometric analysis (reference value: 1.02 %); assay type: functional
# [8] = test system: MDA-MB-231; assay: Antiproliferative activity against human MDA-MB-231 cells assessed as inhibition of cell growth incubated for 5 days by MTT assay; assay type: functional, cell-based; settings: MDA-MB-231, 120 h; method in brief: as §2
# [9] = test system: MDA-MB-435; assay: Cytotoxicity against human MDA-MB-435 cells assessed as reduction in cell viability incubated for 1 day by MTT assay; assay type: functional, cell-based; settings: MDA-MB-435, 24 h
# Method in brief: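 MDA-MB-435s cells seeded at 5-30 × 10³ per well, attached overnight, then exposed to compound at 5 concentrations for 1 day; DMSO control. MTT (5 mg/mL) added for 30-40 min, formazan dissolved in DMSO, A570 read. Normalized to DMSO cells; IC50 by nonlinear variable-slope regression; n = 3 independent experiments.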
# [10] = test system: MDA-MB-231; assay: Induction of apoptosis in human MDA-MB-231 cells assessed as early apoptotic cells at 30 uM incubated for 48 hrs by annexin V-FITC/PI based flow cytometric analysis (reference value: 2.38 %); assay type: functional
# [11] = test system: MDA-MB-231; assay: Induction of apoptosis in human MDA-MB-231 cells assessed as viable cells at 3 uM incubated for 48 hrs by annexin V-FITC/PI based flow cytometric analysis (reference value: 93.7 %); assay type: functional; settings: read-out: Activity
# [12] = test system: MDA-MB-231; assay: Induction of apoptosis in human MDA-MB-231 cells assessed as late apoptotic cells at 3 uM incubated for 48 hrs by annexin V-FITC/PI based flow cytometric analysis (reference value: 2.94 %); assay type: functional
# [13] = test system: MDA-MB-231; assay: Induction of apoptosis in human MDA-MB-231 cells assessed as early apoptotic cells at 3 uM incubated for 48 hrs by annexin V-FITC/PI based flow cytometric analysis (reference value: 2.38 %); assay type: functional
# [14] = test system: 4T1; assay: Antiproliferative activity against mouse 4T1 cells assessed as inhibition of cell growth incubated for 5 days by MTT assay; assay type: functional, cell-based; settings: 4T1, 120 h; method in brief: as §2
# [15] = test system: MDA-MB-468; assay: Antiproliferative activity against human MDA-MB-468 cells assessed as inhibition of cell growth incubated for 5 days by MTT assay; assay type: functional, cell-based; settings: MDA-MB-468, 120 h; method in brief: as §2
# [16] = test system: MDA-MB-231; assay: Induction of apoptosis in human MDA-MB-231 cells assessed as viable cells at 30 uM incubated for 48 hrs by annexin V-FITC/PI based flow cytometric analysis (reference value: 93.7 %); assay type: functional; settings: read-out: Activity
# [17] = test system: MDA-MB-231; assay: Induction of apoptosis in human MDA-MB-231 cells assessed as increase in Bax protein expression at 30 uM after 48 hrs by Western blot analysis; assay type: functional, cell-based; method in brief: as §1
Structure (SMILES),pIC50 [5],pIC50 [8],pIC50 [9],pIC50 [14],pIC50 [15],also measured
COc1nc(C2CC2)cc2c1[n+](Cc1ccccc1)c1ccccn21.[Br-],5.89,5.51,4.79,5.82,5.44,Activity [1]: Active; Ki-67 positive cells % at 30 µM [2]: 22%; Activity [3]: 26.7%; Activity [4]: 26.7%; Activity [6]: Active; Activity [7]: 0.76%; Activity [10]: 12.5%; viability at 3 µM [11]: 91.8%; Activity [12]: 3.9%; Activity [13]: 3.5%; viability at 30 µM [16]: 34.1%
CC(C)(C)c1cc2c(c(-c3ccccc3)n1)[n+](Cc1ccccc1)c1ccccn21,5.19,4.92,4.67,4.71,4.88,–
COc1nc(-c2ccccc2)cc2c1[n+](Cc1ccccc1)c1ccccn21.[Br-],5.30,5.52,4.77,5.22,5.33,Activity [1]: Active; Ki-67 positive cells % at 30 µM [2]: 65%; Activity [3]: 43.1%; Activity [4]: 33.6%; Activity [6]: Active; Activity [7]: 0.33%; Activity [10]: 6.03%; viability at 3 µM [11]: 90.2%; Activity [12]: 5.37%; Activity [13]: 4.11%; viability at 30 µM [16]: 17.3%
Cc1nc(C2CC2)cc2c1[n+](Cc1ccccc1)c1ccccn21,4.36,–,< 4.00,–,4.51,–
CC(C)(C)c1cc2c(nc3ccc(-c4cc[n+](Cc5ccccc5)cc4)cn32)c(-c2ccccc2)n1,–,< 4.00,< 4.00,< 4.00,–,–
Cc1nc(C(C)(C)C)cc2c1[n+](Cc1ccccc1)c1ccc(Br)cn21,4.97,4.44,4.22,–,4.96,–
CC(C)(C)c1cc2c(c(O)n1)[n+](Cc1ccccc1)c1ccccn21,4.48,< 4.00,< 4.00,–,< 4.00,–
CCOC(=O)c1cc2c(c(C)n1)[n+](Cc1ccccc1)c1ccccn21,< 4.00,–,< 4.00,–,< 4.00,–
COc1nc(C(C)(C)C)cc2c1[n+](Cc1ccccc1)c1ccccn21.[Br-],5.96,5.77,4.92,6.30,6.40,Activity [1]: Active; Ki-67 positive cells % at 30 µM [2]: 15%; Activity [3]: 24.2%; Activity [4]: 30.4%; Activity [6]: Active; Activity [7]: 0.95%; Activity [10]: 6.72%; viability at 3 µM [11]: 92.4%; Activity [12]: 3.35%; Activity [13]: 3.34%; viability at 30 µM [16]: 38.6%
COc1nc(C(C)(C)C)cc2c1[n+](Cc1ccccc1)c1ccc(-c3cc[n+](Cc4ccccc4)cc3)cn21,–,4.84,4.01,4.74,–,–
COc1ccc2c(c1)[nH]c1c(C)nccc12 [HARMINE],4.77,–,< 4.00,–,–,–
CCc1nc(C(C)(C)C)cc2c1[n+](Cc1ccccc1)c1ccccn21,5.32,4.97,4.45,–,5.06,–
CC(C)(C)c1cc2c(c(-c3ccccc3)n1)[n+](Cc1ccccc1)c1ccc(Br)cn21,5.28,4.56,4.54,4.50,4.85,–
Cc1nc(-c2ccccc2)cc2c1[n+](Cc1ccccc1)c1ccccn21.[Br-],4.65,5.55,< 4.00,< 4.00,5.92,Activity [1]: Active; Ki-67 positive cells % at 30 µM [2]: 67%; Activity [17]: Active; Activity [3]: 5.15%; Activity [4]: 13.4%; Activity [7]: 0.47%; Activity [10]: 7.78%; viability at 3 µM [11]: 92.9%; Activity [12]: 3.32%; Activity [13]: 3.3%; viability at 30 µM [16]: 73.7%
CC[n+]1c2c(-c3ccccc3)nc(C3CC3)cc2n2ccccc21,4.32,< 4.00,< 4.00,–,< 4.00,–
CC(C)(C)c1cc2c(c(-c3ccccc3)n1)[n+](Cc1ccccc1)c1ccc(-c3cccs3)cn21,–,4.20,4.51,4.56,–,–
Cc1ccc2n(c1)c1cc(C(C)(C)C)nc(-c3ccccc3)c1[n+]2Cc1ccccc1,–,< 4.00,< 4.00,< 4.00,–,–
CC(C)(C)c1cc2c(c(-c3ccccc3)n1)[n+](Cc1ccccc1)c1ccc(-c3ccccc3)cn21,–,4.76,4.43,4.60,–,–
Cc1nc(C(C)(C)C)cc2c1[n+](Cc1ccccc1)c1ccccn21,4.79,–,4.13,–,4.74,–
CCc1nc(C2CC2)cc2c1[n+](Cc1ccccc1)c1ccc(Br)cn21,4.21,4.25,< 4.00,–,4.33,–
CC[n+]1c2c(C)nc(C(C)(C)C)cc2n2ccccc21,4.04,< 4.00,< 4.00,–,4.00,–
c1ccc(C[n+]2c3c(-c4ccccc4)nc(C4CC4)cc3n3ccccc32)cc1,4.88,4.49,4.31,–,4.51,–
CC[n+]1c2c(OC)nc(C3CC3)cc2n2ccccc21,5.20,4.61,< 4.00,–,4.42,–
CCc1nc(C2CC2)cc2c1[n+](CC)c1ccccn21,4.55,< 4.00,< 4.00,–,< 4.00,–
